Laboratory results published in ChEMBL document CHEMBL2331438, “An efficient domino reaction in ionic liquid: synthesis and biological evaluation of some pyrano- and thiopyrano-fused heterocycles” (2013).
≈ marks a conversion by molar mass, not a printed value.

Legend:
Candida albicans = assay: Antifungal activity against Candida albicans MTCC 227 after 48 hrs by broth microdilution method; type: functional; conditions: MTCC 227, 48 h
Aspergillus fumigatus = assay: Antifungal activity against Aspergillus fumigatus MTCC 3008 after 48 hrs by broth microdilution method; type: functional; conditions: MTCC 3008, 48 h
[1] = test system: Mycobacterium tuberculosis; assay: Antimycobacterial activity against Mycobacterium tuberculosis H37Rv at 250 ug/ml; type: functional
Procedure, shortened: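 M. tuberculosis H37Rv tested on L.J. (Löwenstein–Jensen) medium.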

Clostridium tetani = assay: Antibacterial activity against Clostridium tetani MTCC 449 after 24 hrs by broth microdilution method; type: functional; conditions: MTCC 449, 24 h
[2] = Antioxidant activity assessed as ascorbic acid equivalent ferric ion reducing activity per 100 gram at 200 ug/ml by FRAP assay; type: functional
Bacillus subtilis = assay: Antibacterial activity against Bacillus subtilis MTCC 441 after 24 hrs by broth microdilution method; type: functional; conditions: MTCC 441, 24 h
Salmonella typhi = assay: Antibacterial activity against Salmonella typhi MTCC 98 after 24 hrs by broth microdilution method; type: functional, Salmonella enterica subsp. enterica serovar Typhi; conditions: Salmonella enterica, MTCC 98, 24 h
Streptococcus pneumoniae = assay: Antibacterial activity against Streptococcus pneumoniae MTCC 1936 after 24 hrs by broth microdilution method; type: functional; conditions: MTCC 1936, 24 h
Vibrio cholerae = assay: Antibacterial activity against Vibrio cholerae MTCC 3906 after 24 hrs by broth microdilution method; type: functional; conditions: MTCC 3906, 24 h
Escherichia coli = assay: Antibacterial activity against Escherichia coli MTCC 443 after 24 hrs by broth microdilution method; type: functional; conditions: MTCC 443, 24 h

Cc1nn(-c2ccccc2Cl)c2c1[C@@H]1c3c(ccc4c(C)cc(=O)oc34)OC[C@@H]1C(C)(C)O2
MIC (Candida albicans): 1000 µg/mL (≈ 2160 µM)
MIC (Aspergillus fumigatus): 200 µg/mL (≈ 432 µM)
inhibition at 250 µg/mL [1]: 40%
MIC (Clostridium tetani): 250 µg/mL (≈ 540 µM)
Activity [2]: 210 mmol
MIC (Bacillus subtilis): 100 µg/mL (≈ 216 µM)
MIC (Salmonella typhi): 125 µg/mL (≈ 270 µM)
MIC (Streptococcus pneumoniae): 250 µg/mL (≈ 540 µM)
MIC (Vibrio cholerae): 250 µg/mL (≈ 540 µM)
MIC (Escherichia coli): 125 µg/mL (≈ 270 µM)

Cc1nn(-c2ccccc2)c2c1[C@@H]1c3c(ccc4c(C)cc(=O)oc34)OC[C@@H]1C(C)(C)O2
MIC (Candida albicans): 1000 µg/mL (≈ 2330 µM)
MIC (Aspergillus fumigatus): 200 µg/mL (≈ 467 µM)
inhibition at 250 µg/mL [1]: 65%
MIC (Clostridium tetani): 500 µg/mL (≈ 1170 µM)
Activity [2]: 146 mmol
MIC (Bacillus subtilis): 200 µg/mL (≈ 467 µM)
MIC (Salmonella typhi): 250 µg/mL (≈ 583 µM)
MIC (Streptococcus pneumoniae): 200 µg/mL (≈ 467 µM)
MIC (Vibrio cholerae): 250 µg/mL (≈ 583 µM)
MIC (Escherichia coli): 250 µg/mL (≈ 583 µM)

Cc1nn(-c2ccccc2Cl)c2c1[C@@H]1c3cc4cccc(C)c4nc3SC[C@@H]1CO2
MIC (Candida albicans): 500 µg/mL (≈ 1150 µM)
MIC (Aspergillus fumigatus): 250 µg/mL (≈ 576 µM)
inhibition at 250 µg/mL [1]: 29%
MIC (Clostridium tetani): 125 µg/mL (≈ 288 µM)
Activity [2]: 147 mmol
MIC (Bacillus subtilis): 125 µg/mL (≈ 288 µM)
MIC (Salmonella typhi): 250 µg/mL (≈ 576 µM)
MIC (Streptococcus pneumoniae): 100 µg/mL (≈ 230 µM)
MIC (Vibrio cholerae): 200 µg/mL (≈ 461 µM)
MIC (Escherichia coli): 250 µg/mL (≈ 576 µM)

Cc1nn(-c2ccccc2)c2c1[C@@H]1c3cc4cccc(C)c4nc3SC[C@@H]1CO2
MIC (Candida albicans): 1000 µg/mL (≈ 2500 µM)
MIC (Aspergillus fumigatus): 250 µg/mL (≈ 626 µM)
inhibition at 250 µg/mL [1]: 38%
MIC (Clostridium tetani): 200 µg/mL (≈ 501 µM)
Activity [2]: 160 mmol
MIC (Bacillus subtilis): 100 µg/mL (≈ 250 µM)
MIC (Salmonella typhi): 200 µg/mL (≈ 501 µM)
MIC (Streptococcus pneumoniae): 250 µg/mL (≈ 626 µM)
MIC (Vibrio cholerae): 250 µg/mL (≈ 626 µM)
MIC (Escherichia coli): 250 µg/mL (≈ 626 µM)

Cc1nn(-c2cccc(Cl)c2)c2c1[C@@H]1c3c(ccc4c(C)cc(=O)oc34)OC[C@@H]1C(C)(C)O2
MIC (Candida albicans): 500 µg/mL (≈ 1080 µM)
MIC (Aspergillus fumigatus): 1000 µg/mL (≈ 2160 µM)
inhibition at 250 µg/mL [1]: 29%
MIC (Clostridium tetani): 200 µg/mL (≈ 432 µM)
Activity [2]: 225 mmol
MIC (Bacillus subtilis): 200 µg/mL (≈ 432 µM)
MIC (Salmonella typhi): 200 µg/mL (≈ 432 µM)
MIC (Streptococcus pneumoniae): 62.5 µg/mL (≈ 135 µM)
MIC (Vibrio cholerae): 250 µg/mL (≈ 540 µM)
MIC (Escherichia coli): 200 µg/mL (≈ 432 µM)

Cc1nn(-c2cc(Cl)ccc2Cl)c2c1[C@@H]1c3c(ccc4c(C)cc(=O)oc34)OC[C@@H]1CO2
MIC (Candida albicans): 250 µg/mL (≈ 533 µM)
MIC (Aspergillus fumigatus): > 1000 µg/mL
inhibition at 250 µg/mL [1]: 28%
MIC (Clostridium tetani): 250 µg/mL (≈ 533 µM)
Activity [2]: 184 mmol
MIC (Bacillus subtilis): 200 µg/mL (≈ 426 µM)
MIC (Salmonella typhi): 250 µg/mL (≈ 533 µM)
MIC (Streptococcus pneumoniae): 200 µg/mL (≈ 426 µM)
MIC (Vibrio cholerae): 100 µg/mL (≈ 213 µM)
MIC (Escherichia coli): 125 µg/mL (≈ 266 µM)

Cc1cc(=O)oc2c3c(ccc12)OC[C@@H]1COc2c(c(-c4ccccc4)nn2-c2ccccc2)[C@H]31
MIC (Candida albicans): 500 µg/mL (≈ 1080 µM)
MIC (Aspergillus fumigatus): 500 µg/mL (≈ 1080 µM)
inhibition at 250 µg/mL [1]: 68%
MIC (Clostridium tetani): 100 µg/mL (≈ 216 µM)
Activity [2]: 163 mmol
MIC (Bacillus subtilis): 125 µg/mL (≈ 270 µM)
MIC (Salmonella typhi): 125 µg/mL (≈ 270 µM)
MIC (Streptococcus pneumoniae): 100 µg/mL (≈ 216 µM)
MIC (Vibrio cholerae): 100 µg/mL (≈ 216 µM)
MIC (Escherichia coli): 62.5 µg/mL (≈ 135 µM)

Cc1nn(-c2ccc([N+](=O)[O-])cc2)c2c1[C@@H]1c3c(ccc4c(C)cc(=O)oc34)OC[C@@H]1CO2
MIC (Candida albicans): 1000 µg/mL (≈ 2250 µM)
MIC (Aspergillus fumigatus): 250 µg/mL (≈ 561 µM)
inhibition at 250 µg/mL [1]: 79%
MIC (Clostridium tetani): 250 µg/mL (≈ 561 µM)
Activity [2]: 163 mmol
MIC (Bacillus subtilis): 200 µg/mL (≈ 449 µM)
MIC (Salmonella typhi): 200 µg/mL (≈ 449 µM)
MIC (Streptococcus pneumoniae): 250 µg/mL (≈ 561 µM)
MIC (Vibrio cholerae): 250 µg/mL (≈ 561 µM)
MIC (Escherichia coli): 125 µg/mL (≈ 281 µM)

Cc1nn(-c2ccccc2Cl)c2c1[C@@H]1c3cc4ccccc4nc3SC[C@@H]1CO2
MIC (Candida albicans): 1000 µg/mL (≈ 2380 µM)
MIC (Aspergillus fumigatus): > 1000 µg/mL
inhibition at 250 µg/mL [1]: 52%
MIC (Clostridium tetani): 250 µg/mL (≈ 595 µM)
Activity [2]: 90.9 mmol
MIC (Bacillus subtilis): 125 µg/mL (≈ 298 µM)
MIC (Salmonella typhi): 250 µg/mL (≈ 595 µM)
MIC (Streptococcus pneumoniae): 100 µg/mL (≈ 238 µM)
MIC (Vibrio cholerae): 250 µg/mL (≈ 595 µM)
MIC (Escherichia coli): 250 µg/mL (≈ 595 µM)

Cc1nn(-c2ccccc2Cl)c2c1[C@@H]1c3c(ccc4c(C)cc(=O)oc34)OC[C@@H]1CO2
MIC (Candida albicans): 1000 µg/mL (≈ 2300 µM)
MIC (Aspergillus fumigatus): > 1000 µg/mL
inhibition at 250 µg/mL [1]: 30%
MIC (Clostridium tetani): 200 µg/mL (≈ 460 µM)
Activity [2]: 200 mmol
MIC (Bacillus subtilis): 62.5 µg/mL (≈ 144 µM)
MIC (Salmonella typhi): 100 µg/mL (≈ 230 µM)
MIC (Streptococcus pneumoniae): 100 µg/mL (≈ 230 µM)
MIC (Vibrio cholerae): 250 µg/mL (≈ 575 µM)
MIC (Escherichia coli): 125 µg/mL (≈ 287 µM)

Cc1nn(-c2cccc(Cl)c2)c2c1[C@@H]1c3cc4ccccc4nc3SC[C@@H]1CO2
MIC (Candida albicans): > 1000 µg/mL
MIC (Aspergillus fumigatus): 1000 µg/mL (≈ 2380 µM)
inhibition at 250 µg/mL [1]: 61%
MIC (Clostridium tetani): 125 µg/mL (≈ 298 µM)
Activity [2]: 128 mmol
MIC (Bacillus subtilis): 200 µg/mL (≈ 476 µM)
MIC (Salmonella typhi): 100 µg/mL (≈ 238 µM)
MIC (Streptococcus pneumoniae): 250 µg/mL (≈ 595 µM)
MIC (Vibrio cholerae): 200 µg/mL (≈ 476 µM)
MIC (Escherichia coli): 62.5 µg/mL (≈ 149 µM)

Cc1nn(-c2cccc(Cl)c2)c2c1[C@@H]1c3cc4cccc(C)c4nc3SC[C@@H]1C(C)(C)O2 (single isomer, unassigned)
MIC (Candida albicans): 500 µg/mL (≈ 1080 µM)
MIC (Aspergillus fumigatus): 500 µg/mL (≈ 1080 µM)
inhibition at 250 µg/mL [1]: 91%
MIC (Clostridium tetani): 1000 µg/mL (≈ 2160 µM)
Activity [2]: 18.2 mmol
MIC (Bacillus subtilis): 200 µg/mL (≈ 433 µM)
MIC (Salmonella typhi): 250 µg/mL (≈ 541 µM)
MIC (Streptococcus pneumoniae): 100 µg/mL (≈ 216 µM)
MIC (Vibrio cholerae): 100 µg/mL (≈ 216 µM)
MIC (Escherichia coli): 150 µg/mL (≈ 325 µM)
